# Data taken from PMC11486593 (Biochimica et biophysica acta. General subjects, 2024).
# What was measured:
# [1] = test system: SAG-induced AP activity in C3H10T1/2 cells; experiment: C3H10T1/2 cell-based assay, inhibition of SAG-induced alkaline phosphatase; set-up: species or system murine; settings: for Inhibition of SAG-induced AP: C3H10T1/2 cells, SAG at EC50 (100 nM), 5 days; for Cytotoxicity in C3H10T1/2 cells: inferred from lack of effect in the SAG induction assay
# In short: (§1)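 C3H10T1/2 murine embryonic fibroblasts, stimulated for 5 days with an agonist at its EC50 (human ShhN N-terminal domain, residues 24–197, at 2 μg/ml; or Smoothened agonist SAG at 100 nM), with or without the test compound in dose response. Alkaline phosphatase activity is measured as the marker of pathway activation. IC50 is obtained by non-linear regression.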
# [2] = test system: ShhN-induced Gli1 and Ptch1 mRNA in C3H10T1/2 cells; experiment: qRT-PCR for Gli1 and Ptch1 in C3H10T1/2 cells, ShhN-mediated induction; assay type: cell-based, mouse; settings: 5 days; for Decrease of ShhN-mediated induction of Gli1 and Ptch1 compared to ShhN treatment alone: 50 μM compound; for Inhibition of ShhN-induced GLI1 and Ptch1 mRNA: 50 μM for compounds 4, 21 and 24, 10 μM for robotnikinin
# [3] = test system: SAG-induced Gli1 and Ptch1 mRNA in C3H10T1/2 cells; experiment: qRT-PCR for Gli1 and Ptch1 in C3H10T1/2 cells, SAG-mediated induction; assay type: cell-based, mouse; settings: 5 days, 50 μM for compounds 4, 21 and 24, 10 μM for robotnikinin
# ShhN protein = ShhN protein (Homo sapiens, UniProt Q15465); experiment: Protein thermal shift assay; assay type: binding; settings: ShhN 1–2 μM; compounds 1.56 to 50 μM
# In short: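 Differential scanning fluorimetry uses human ShhN (residues 24–197, 1–2 μM final) mixed with the kit's thermal shift buffer and dye, held on ice, with or without the test compound at 1.56–50 μM. Melt runs at a continuous ramp of […] from 25°C to 97.5°C. ΔTm is the difference in transition midpoint with versus without compound.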
# ShhN/heparin binding = ShhN/heparin binding (Homo sapiens, UniProt Q15465); experiment: Solid-phase ShhN/heparin binding assay; settings: for ShhN/flu-heparin binding IC50 of known compounds: compounds known to bind Shh, heparin binding domains or heparin, Fig. 3B
# [4] = test system: ShhN-induced AP activity in C3H10T1/2 cells; experiment: C3H10T1/2 cell-based assay, inhibition of ShhN-induced alkaline phosphatase; set-up: species or system murine; settings: dose response, 5 days
# In short: as §1
# C3H10T1/2 cells = experiment: Induction of AP activity in C3H10T1/2 cells by agonists; assay type: cell-based, murine; settings: read-out: EC50 for induction of AP activity, 5 days
# In short: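 C3H10T1/2 murine embryonic fibroblasts are cultured for 24 h, then exposed to varying concentrations of ShhN protein or SAG for 5 days. Alkaline phosphatase induction is read as the activation marker, and EC50 is fitted by non-linear regression. A ShhN dose-response curve is run on every plate as an internal control.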
# Chain of ShhN/heparin binding (Q15465 24-197): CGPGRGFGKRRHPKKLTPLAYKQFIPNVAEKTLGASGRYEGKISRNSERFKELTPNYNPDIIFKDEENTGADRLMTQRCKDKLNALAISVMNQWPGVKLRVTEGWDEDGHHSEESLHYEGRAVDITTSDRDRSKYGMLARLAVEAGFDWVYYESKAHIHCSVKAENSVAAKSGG
# Chain of ShhN protein (Q15465 24-197): as above
compound,measurement,setting,value
"CCc1ccc(C2=C/C(=C/c3ccco3)C(=O)O2)cc1 [Compound 4, (3Z)-5-(4-Ethylphenyl)-3-(furan-2-ylmethylidene) furan-2-one]",Inhibition of SAG-induced AP,[1],not SAG induction of AP
same,Cytotoxicity in C3H10T1/2 cells,[1],not cytotoxic
same,Decrease of ShhN-mediated induction of Gli1 and Ptch1 compared to ShhN treatment alone,[2],6–7 fold
same,Inhibition of ShhN-induced GLI1 and Ptch1 mRNA,[2],significantly blocked
same,Inhibition of SAG-induced GLI1 and Ptch1 mRNA,[3],did not decrease
same,Tm shift (ΔTm) on binding to ShhN,ShhN protein,1.58 °C
"O=C1NC(=S)N(c2ccc(F)cc2)C(=O)C1=Cc1ccco1 [Compound 7, 1-(4-Fluoro-phenyl)-5-furan-2-ylmethylene-2-thioxo-dihydro-pyrimidine-4,6-dione]",IC50,ShhN/heparin binding,17.5 µM
"O=C(NCCNC1CCCC1)c1cccs1 [Compound 24, N-[2-(Cyclopentylamino)ethyl] thiophene-2-carboxamide]",Inhibition of SAG-induced AP,[1],not SAG induction of AP
same,Cytotoxicity in C3H10T1/2 cells,[1],not cytotoxic
same,Decrease of ShhN-mediated induction of Gli1 and Ptch1 compared to ShhN treatment alone,[2],6–7 fold
same,Inhibition of ShhN-induced GLI1 and Ptch1 mRNA,[2],significantly blocked
same,Inhibition of SAG-induced GLI1 and Ptch1 mRNA,[3],did not decrease
same,Tm shift (ΔTm) on binding to ShhN,ShhN protein,0.85 °C
"O=C(C[C@@H]1C/C=C/CCC(=O)O[C@H](c2ccccc2)CNC1=O)NCc1ccc(Cl)cc1 [Robotnikinin, reference compound]",ShhN/flu-heparin binding IC50 of known compounds,ShhN/heparin binding,did not block binding
same,Block of ShhN-mediated AP induction,[4],able to block ShhN-
same,Inhibition of SAG-induced AP,[1],not SAG-mediated AP induction
same,Inhibition of ShhN-induced GLI1 and Ptch1 mRNA,[2],blocked
same,Inhibition of SAG-induced GLI1 and Ptch1 mRNA,[3],did not block
same,Tm shift (ΔTm) on binding to ShhN,ShhN protein,0.85 °C
CNC1CCC(N(Cc2cccc(-c3ccncc3)c2)C(=O)c2sc3ccccc3c2Cl)CC1 (centres unmarked) [SAG],EC50,C3H10T1/2 cells,0.1 µM
"Cc1ccc(C(=O)Nc2ccc(S(=O)(=O)O)c3cc(S(=O)(=O)O)cc(S(=O)(=O)O)c23)cc1NC(=O)c1cccc(NC(=O)Nc2cccc(C(=O)Nc3cc(C(=O)Nc4ccc(S(=O)(=O)O)c5cc(S(=O)(=O)O)cc(S(=O)(=O)O)c45)ccc3C)c2)c1 [Suramin, reference compound]",Block of ShhN-mediated AP induction,[4],blocked
same,Tm shift (ΔTm) on binding to ShhN,ShhN protein,0.73 °C
"Cc1cc(N)c2cc(NC(=O)Nc3ccc4nc(C)cc(N)c4c3)ccc2n1 [surfen, Surfen]",ShhN/flu-heparin binding IC50 of known compounds,ShhN/heparin binding,did not block binding
